{"data": "Results from different studies", "HTR2A": "5-hydroxytryptamine receptor 2A (HTR2A, Homo sapiens, UniProt P28223)", "SRD5A1": "3-oxo-5-alpha-steroid 4-dehydrogenase 1 (SRD5A1, Homo sapiens, UniProt P18405)", "note": "Compare with care: the assays were run in different laboratories."}
{"SMILES": "COc1cc2c3c(c1OC)-c1c(OC)ccc(-c4ccc(C#N)cc4)c1CC3N(C)CC2 (stereo not shown)", "target": "HTR2A", "test": "ligand displacement, radioligand", "setting": "10 µM", "inhibition [%]": 34}
{"SMILES": "NC/C(=C\\F)COc1cccc(Cn2c(=S)[nH]c(=O)c3[nH]cnc32)c1", "target": "Hepatic sodium/bile acid cotransporter (SLC10A1, Homo sapiens, UniProt Q14973)", "test": "transporter uptake, inhibitor", "setting": "30 µM", "inhibition [%]": "< 50"}
{"SMILES": "O=C(O)/C=C/c1ccc(O)c(O)c1", "target": "SRD5A1", "test": "enzyme activity in cells, inhibitor", "system": "HaCaT", "setting": "50 µM", "inhibition [%]": 6.07}
{"SMILES": "CCN1/C(=C/C(C)=O)Sc2ccc(F)cc21", "target": "Endothelin-1 receptor (EDNRA, Homo sapiens, UniProt P25101)", "test": "ligand displacement, radioligand", "setting": "10 µM", "inhibition [%]": 9.86}
{"SMILES": "COc1cc(C=CC(=O)O)ccc1OC(C)=O", "target": "SRD5A1", "test": "enzyme activity in cells, inhibitor", "system": "HaCaT", "setting": "50 µM", "inhibition [%]": 18.6}
{"SMILES": "Cc1cc(O)c(-c2ccc([C@@H](C)CN(C)C)cc2)c2c1[nH]c(=O)c1sccc12", "target": "Serine/threonine-protein kinase VRK2 (VRK2, Homo sapiens, UniProt Q86Y07)", "test": "enzyme activity, inhibitor", "setting": "0.1 µM", "inhibition [%]": 3.23}
{"SMILES": "C#Cc1cc(-c2cc(Nc3nc(N[C@@H](C)c4ccc(F)cn4)ncc3Cl)n[nH]2)ccc1C=O", "target": "Cytoplasmic tyrosine-protein kinase BMX (BMX, Homo sapiens, UniProt P51813)", "test": "enzyme activity, inhibitor", "setting": "0.2 µM", "inhibition [%]": 70.8}
{"SMILES": "CC(=O)Oc1ccc(C=CC(=O)O)cc1OC(C)=O", "target": "SRD5A1", "test": "enzyme activity in cells, inhibitor", "system": "HaCaT", "setting": "50 µM", "inhibition [%]": 12.2}
{"SMILES": "CC[N+]1(C)CCc2cc(OC)c(OC)c3c2C1Cc1cccc(OC)c1-3 (stereo not shown)", "target": "HTR2A", "test": "ligand displacement, radioligand", "setting": "10 µM", "inhibition [%]": 3}
{"SMILES": "Cc1cc(F)cc2c(CCC(=O)N[C@@H]3C(=O)NC[C@H]3O)c(-c3ccc(F)cc3)[nH]c12", "target": "Cannabinoid receptor 1 (CNR1, Homo sapiens, UniProt P21554)", "test": "cell-free assay", "setting": "10 µM", "inhibition [%]": -2}
